Laboratory results published in ChEMBL document CHEMBL1828581 (J Med Chem, 2011).
The source made the active and inactive calls. No cut-off for these calls is given here.

Columns and labels:
[1] = Inhibition of beta-hematin formation assessed as equivalents of drug relative to hematin for 50% inhibition at pH 4.5 by BHIA assay; assay type: functional
Outline: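 β-Hematin formation mediated by 4.5 M acetate, pH 4.5, in a 96-well plate format. Unconverted hematin is dissolved with 5% (v/v) aqueous pyridine at pH 7.5, which leaves β-hematin undissolved. Result expressed as equivalents of compound relative to hematin at 50% inhibition.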

Plasmodium falciparum [2] = assay: Antimalarial activity against erythrocyte stages of chloroquine-resistant Plasmodium falciparum K1 infected in human erythrocytes by lactate dehydrogenase assay; assay type: functional, organism-based
Outline: (§1)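 Asexual blood-stage P. falciparum in continuous culture (modified Trager–Jensen), read out by parasite lactate dehydrogenase. Stocks are 2 mg/mL in DMSO or methanol. […] IC50 comes from nonlinear dose–response fitting.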

[3] = Dissociation constant, pKa of the compound with basic tertiary amino group by pH titration method; assay type: physicochemical
[4] = Dissociation constant, pKa of the compound with quinoline heteroaromatic N atom by pH titration method; assay type: physicochemical
Plasmodium falciparum [5] = assay: Antimalarial activity against erythrocyte stages of chloroquine-sensitive Plasmodium falciparum D10 infected in human erythrocytes by lactate dehydrogenase assay; assay type: functional, organism-based; outline: as §1
Plasmodium falciparum [6] = assay: Resistance index, ratio of IC50 for chloroquine-resistant Plasmodium falciparum K1 to IC50 for chloroquine-sensitive Plasmodium falciparum D10; assay type: functional
Outline: (§2)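 Resistance index is the IC50 against the resistant strain divided by the IC50 against D10. Both IC50s come from the lactate dehydrogenase growth assay on asexual blood stages, run by the same serial-dilution protocol.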

Plasmodium berghei [7] = assay: Antimalarial activity against Plasmodium berghei infected in NMRI mouse assessed as parasitized red blood cells level at 30 mg/kg, po administered as single dose 4 hrs post infection measured on day 4 (reference value: 78%)
Plasmodium berghei [8] = assay: Antimalarial activity against Plasmodium berghei infected in NMRI mouse assessed as host survival time at 30 mg/kg, po administered as a single dose 4 hrs post infection (reference value: 4 days)
Plasmodium berghei [9] = assay: Antimalarial activity against Plasmodium berghei infected in NMRI mouse assessed as reduction of parasitemia level at 100 mg/kg, po administered as single dose 4 hrs post infection (reference value: 0.16%); set-up: scale not given: the % may be the effect or the level left
[10] = biological target: T1, Chloroquine resistance transporter (Plasmodium falciparum, UniProt Q9N623); assay: Inhibition of chloroquine-resistant Plasmodium falciparum Dd2 chloroquine resistance transporter expressed in xenopus laevis oocytes assessed as inhibition of [3H]chloroquine uptake after 1 to 2 hrs; assay type: cell-based, Oocyte
T1 sequence (Q9N623 whole entry): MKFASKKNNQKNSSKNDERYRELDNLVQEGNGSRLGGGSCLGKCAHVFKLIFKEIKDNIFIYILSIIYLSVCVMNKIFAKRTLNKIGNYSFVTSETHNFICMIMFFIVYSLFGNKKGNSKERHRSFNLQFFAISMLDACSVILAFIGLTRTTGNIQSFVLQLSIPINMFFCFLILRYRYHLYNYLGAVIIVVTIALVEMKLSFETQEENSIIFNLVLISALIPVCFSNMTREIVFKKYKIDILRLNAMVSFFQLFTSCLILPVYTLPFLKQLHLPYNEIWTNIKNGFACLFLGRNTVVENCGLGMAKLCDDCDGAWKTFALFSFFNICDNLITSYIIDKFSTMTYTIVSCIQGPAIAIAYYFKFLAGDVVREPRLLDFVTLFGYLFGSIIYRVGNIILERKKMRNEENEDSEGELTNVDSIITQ

Plasmodium falciparum [11] = assay: Resistance index, ratio of IC50 for chloroquine-resistant Plasmodium falciparum W2 to IC50 for chloroquine-sensitive Plasmodium falciparum D10; assay type: functional; outline: as §2
Plasmodium berghei [12] = assay: Antimalarial activity against Plasmodium berghei infected in NMRI mouse assessed as parasitized red blood cells level at 100 mg/kg, po administered as single dose 4 hrs post infection measured on day 4 (reference value: 78%)
Plasmodium falciparum [13] = assay: Antimalarial activity against erythrocyte stages of chloroquine-resistant Plasmodium falciparum Dd2 infected in human erythrocytes by lactate dehydrogenase assay; assay type: functional, organism-based; outline: as §1
Plasmodium falciparum [14] = assay: Resistance index, ratio of IC50 for chloroquine-resistant Plasmodium falciparum Dd2 to IC50 for chloroquine-sensitive Plasmodium falciparum D10; assay type: functional; outline: as §2
[15] = biological target: T2, Chloroquine resistance transporter (Plasmodium falciparum) (UniProt Q9N623); assay: Inhibition of chloroquine-sensitive Plasmodium falciparum D10 chloroquine resistance transporter expressed in xenopus laevis oocytes assessed as inhibition of [3H]chloroquine uptake after 1 to 2 hrs; assay type: cell-based; details: Oocyte
T2 sequence (whole entry): T1 sequence (Q9N623 whole entry)

Plasmodium berghei [16] = assay: Antimalarial activity against Plasmodium berghei infected in NMRI mouse assessed as host survival time at 100 mg/kg, po administered as a single dose 4 hrs post infection (reference value: 4 days)
Plasmodium falciparum [17] = assay: Resistance index, ratio of IC50 for chloroquine-resistant Plasmodium falciparum RSA11 to IC50 for chloroquine-sensitive Plasmodium falciparum D10; assay type: functional; outline: as §2
Plasmodium falciparum [18] = assay: Antimalarial activity against erythrocyte stages of chloroquine-resistant Plasmodium falciparum RSA11 infected in human erythrocytes by lactate dehydrogenase assay; assay type: functional, organism-based; outline: as §1
Plasmodium berghei [19] = assay: Antimalarial activity against Plasmodium berghei infected in NMRI mouse assessed as reduction of parasitemia level at 30 mg/kg, po administered as single dose 4 hrs post infection (reference value: 2.76%); set-up: scale not given: the % may be the effect or the level left
[20] = Selectivity index, ratio of IC50 for CHO cells to IC50 for chloroquine-sensitive Plasmodium falciparum D10; assay type: toxicity, cell-based; details: hamster, read-out: Ratio IC50
Outline: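 The D10 value came from parasite lactate dehydrogenase read-out on erythrocytic cultures, 10 two-fold dilutions from 100 ng/mL, with nonlinear dose–response fitting.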

CHO = assay: Cytotoxicity against CHO cells by MTT assay; assay type: cell-based; details: Cricetulus griseus
Outline: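 CHO cells, MTT colorimetric growth read-out. Compound from a 2 mg/mL stock, tested from 100 μg/mL in 10-fold serial dilutions in complete medium (5 concentrations, lowest 0.01 μg/mL). Emetine reference. IC50 from nonlinear dose–response fitting; mean ± SEM, n = 3.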

Plasmodium falciparum [21] = assay: Antimalarial activity against erythrocyte stages of chloroquine-resistant Plasmodium falciparum W2 infected in human erythrocytes by lactate dehydrogenase assay; assay type: functional, organism-based; outline: as §1
Plasmodium berghei [22] = assay: Antimalarial activity against Plasmodium berghei infected in NMRI mouse assessed as reduction of parasitemia level at 30 mg/kg, po administered on day 0, 1, 2 and 3 after postinfection (reference value: 0.38%); assay type: functional; set-up: scale not given: the % may be the effect or the level left
Plasmodium berghei [23] = assay: Antimalarial activity against Plasmodium berghei infected in NMRI mouse assessed as parasitized red blood cells level at 30 mg/kg, po administered on day 0, 1, 2 and 3 after postinfection measured on day 4 (reference value: 78%); assay type: functional
Plasmodium berghei [24] = assay: Antimalarial activity against Plasmodium berghei infected in NMRI mouse assessed as parasitized red blood cells level at 100 mg/kg, po administered on day 0, 1, 2 and 3 after postinfection measured on day 4 (reference value: 78%); assay type: functional
Plasmodium berghei [25] = assay: Antimalarial activity against Plasmodium berghei infected in NMRI mouse assessed as reduction of parasitemia level at 100 mg/kg, po administered on day 0, 1, 2 and 3 after postinfection (reference value: 0.12%); assay type: functional; set-up: scale not given: the % may be the effect or the level left
Plasmodium berghei [26] = assay: Antimalarial activity against Plasmodium berghei infected in NMRI mouse assessed as host survival time at 100 mg/kg, po administered on day 0, 1, 2 and 3 after postinfection (reference value: 4 days); assay type: functional
Outline: (§3)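 P. berghei in female NMRI mice (modified Peters 4-day test): 0.2 mL of donor blood diluted to 10^8 parasitized erythrocytes/mL given i.v. Oral dosing starts 4 h postinfection, with further daily doses at 24, 48 and 72 h by regimen. Groups of 3 treated and 5 untreated mice. Survival followed to day 30, and survivors are checked for parasitemia.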

Plasmodium berghei [27] = assay: Antimalarial activity against Plasmodium berghei infected in NMRI mouse assessed as host survival time at 30 mg/kg, po administered on day 0, 1, 2 and 3 after postinfection (reference value: 4 days); assay type: functional; outline: as §3
Plasmodium berghei [28] = assay: Antimalarial activity against Plasmodium berghei infected in NMRI mouse assessed as parasitized red blood cells level at 30 mg/kg, po administered on day 0, 1 and 2 after postinfection measured on day 4 (reference value: 78%); assay type: functional
Plasmodium berghei [29] = assay: Antimalarial activity against Plasmodium berghei infected in NMRI mouse assessed as host survival time at 30 mg/kg, po administered on day 0, 1 and 2 after postinfection (reference value: 4 days); assay type: functional; outline: as §3
Plasmodium berghei [30] = assay: Antimalarial activity against Plasmodium berghei infected in NMRI mouse assessed as reduction of parasitemia level at 100 mg/kg, po administered on day 0, 1 and 2 after postinfection (reference value: 0.11%); assay type: functional; set-up: scale not given: the % may be the effect or the level left
Plasmodium berghei [31] = assay: Antimalarial activity against Plasmodium berghei infected in NMRI mouse assessed as reduction of parasitemia level at 30 mg/kg, po administered on day 0, 1 and 2 after postinfection (reference value: 0.13%); assay type: functional; set-up: scale not given: the % may be the effect or the level left
Plasmodium berghei [32] = assay: Antimalarial activity against Plasmodium berghei infected in NMRI mouse assessed as parasitized red blood cells level at 100 mg/kg, po administered on day 0, 1 and 2 after postinfection measured on day 4 (reference value: 78%); assay type: functional
Plasmodium berghei [33] = assay: Antimalarial activity against Plasmodium berghei infected in NMRI mouse assessed as host survival time at 100 mg/kg, po administered on day 0, 1 and 2 after postinfection (reference value: 4 days); assay type: functional; outline: as §3

| SMILES | IC50 [1] [equivalents] | IC50 (Plasmodium falciparum [2]) | pKa [3] | pKa [4] | IC50 (Plasmodium falciparum [5]) | Ratio IC50 (Plasmodium falciparum [6]) | further results |
| --- | --- | --- | --- | --- | --- | --- | --- |
| CN(Cc1ccc(Cl)cc1)Cc1ccccc1CNc1ccnc2cc(Cl)ccc12 | 1.4 | 1130 nM | 9.6 | 7.44 | – | – | – |
| COc1ccc(CN(C)Cc2ccccc2CNc2ccnc3cc(Cl)ccc23)cc1 | 0.46 | 134 nM | 9.85 | 7.47 | 175 nM | 0.8 | – |
| CN(Cc1ccc(N(C)C)cc1)Cc1cccc(CNc2ccnc3cc(Cl)ccc23)c1 | 0.5 | 281 nM | 9.67 | 7.36 | > 0.1 µg/mL | – | – |
| CN(Cc1ccccc1)Cc1ccc(CNc2ccnc3cc(Cl)ccc23)cc1 | 0.32 | 25 nM | 9.9 | 7.56 | 22 nM | 0.9 | Activity (Plasmodium berghei [7]): 2.16%; Time (Plasmodium berghei [8]): 6.7 days; Activity (Plasmodium berghei [9]): 99.8%; IC50 [10]: 69000 nM; Ratio IC50 (Plasmodium falciparum [11]): 1; Activity (Plasmodium berghei [12]): 0.12%; IC50 (Plasmodium falciparum [13]): 26 nM; Ratio IC50 (Plasmodium falciparum [14]): 1.2; inhibition [15]: Active; Time (Plasmodium berghei [16]): 10 days; Ratio IC50 (Plasmodium falciparum [17]): 1.7; IC50 (Plasmodium falciparum [18]): 38 nM; Activity (Plasmodium berghei [19]): 97%; selectivity ratio [20]: > 9220; IC50 (CHO): > 249000 nM; IC50 (Plasmodium falciparum [21]): 23 nM |
| CCN(CC)CCCC(C)Nc1ccnc2cc(Cl)ccc12 (stereo not given) [CHLOROQUINE] | 1.9 | – | – | – | – | – | inhibition [15]: Active |
| CN(Cc1ccc(Cl)cc1)Cc1cccc(CNc2ccnc3cc(Cl)ccc23)c1 | 0.66 | 85 nM | 9.89 | 7.55 | 138 nM | 0.6 | – |
| COc1ccc(CN(C)Cc2ccc(CNc3ccnc4cc(Cl)ccc34)cc2)cc1 | 1.44 | 88 nM | 9.7 | 7.44 | 130 nM | 0.7 | – |
| CC[C@H]1CN2CCc3cc(OC)c(OC)cc3[C@@H]2C[C@@H]1C[C@H]1NCCc2cc(OC)c(OC)cc21 [EMETINE] | – | – | – | – | – | – | IC50 (CHO): 80 nM |
| CN(Cc1ccc(CNc2ccnc3cc(Cl)ccc23)cc1)Cc1ccc(N(C)C)cc1 | 0.4 | 36 nM | 9.66 | 7.33 | 47 nM | 0.8 | selectivity ratio [20]: > 4790; IC50 (CHO): > 225000 nM |
| CN(Cc1ccccc1)Cc1ccccc1CNc1ccnc2cc(Cl)ccc12 | 1.1 | 122 nM | 9.85 | 7.57 | 140 nM | 0.9 | IC50 [10]: 58000 nM; Activity (Plasmodium berghei [22]): 99.6%; Activity (Plasmodium berghei [23]): 0.3%; Activity (Plasmodium berghei [24]): 0.09%; Activity (Plasmodium berghei [25]): 99.9%; Time (Plasmodium berghei [26]): 30 days; Time (Plasmodium berghei [27]): 20.7 days |
| COc1ccc(CN(C)Cc2cccc(CNc3ccnc4cc(Cl)ccc34)c2)cc1 | 0.52 | 120 nM | 9.67 | 7.38 | 91 nM | 1.3 | – |
| CN(Cc1ccc(Cl)cc1)Cc1ccc(CNc2ccnc3cc(Cl)ccc23)cc1 | 0.34 | > 10 µg/mL | 9.74 | 7.44 | > 0.1 µg/mL | – | – |
| CN(Cc1ccc(N(C)C)cc1)Cc1ccccc1CNc1ccnc2cc(Cl)ccc12 | 0.48 | 149 nM | 9.71 | 7.4 | 178 nM | 0.8 | – |
| CN(Cc1ccccc1)Cc1cccc(CNc2ccnc3cc(Cl)ccc23)c1 | 0.69 | 43 nM | 9.77 | 7.63 | 41 nM | 1 | Activity (Plasmodium berghei [28]): 0.1%; IC50 [10]: 36000 nM; Time (Plasmodium berghei [29]): 16.7 days; Activity (Plasmodium berghei [30]): 99.9%; Activity (Plasmodium berghei [31]): 99.9%; Activity (Plasmodium berghei [32]): 0.09%; selectivity ratio [20]: 1270; IC50 (CHO): 70000 nM; Time (Plasmodium berghei [33]): 30 days |
